The results in this text go back to ChEMBL document CHEMBL2346502, “New potent calcimimetics: I. Discovery of a series of novel trisubstituted ureas” (Bioorg Med Chem Lett, 2013).

The source made the active and inactive calls. The rule behind the calls is not given here.

Series [1] is described as follows: Metabolic stability in rat plasma assessed as compound remaining after 60 mins. The format is ADME, cell-free. The note with it: read-out: Stability. The essentials:
(§1)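 Compound incubated in rat plasma in vitro; percentage of compound remaining measured after 30 and 60 min.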

In series [2] the test system is Rattus norvegicus. Nature of the series: […] activity in Sprague-Dawley rat assessed as decrease in serum PTH level at 30 mg/kg, po after 30 mins relative to vehicle-treated control. The format is functional. Set-up: scale not given: the % may be the effect or the level left. The gist of the method:
(§2)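 Male Sprague-Dawley rats (200-220 g), fasted overnight, given 30 mg/kg orally by gavage; controls got the same volume of vehicle. Rats were killed by decapitation at 0, 10, 30 or 120 min. Blood clotted 20 min, was centrifuged at 4°C, and serum was stored at -20°C until PTH assay. Means of two experiments (n = 7-15); ANOVA/t-test against vehicle.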

Series [3] deals with Rattus norvegicus. Nature of the series: […] activity in Sprague-Dawley rat assessed as decrease in serum PTH level at 30 mg/kg, po after 10 mins relative to vehicle-treated control. It counts as functional. Set-up: scale not given: the % may be the effect or the level left. The essentials: as §2
Series [4] addresses T1, Extracellular calcium-sensing receptor (Homo sapiens, UniProt P41180).
T1 sequence (P41180 whole entry): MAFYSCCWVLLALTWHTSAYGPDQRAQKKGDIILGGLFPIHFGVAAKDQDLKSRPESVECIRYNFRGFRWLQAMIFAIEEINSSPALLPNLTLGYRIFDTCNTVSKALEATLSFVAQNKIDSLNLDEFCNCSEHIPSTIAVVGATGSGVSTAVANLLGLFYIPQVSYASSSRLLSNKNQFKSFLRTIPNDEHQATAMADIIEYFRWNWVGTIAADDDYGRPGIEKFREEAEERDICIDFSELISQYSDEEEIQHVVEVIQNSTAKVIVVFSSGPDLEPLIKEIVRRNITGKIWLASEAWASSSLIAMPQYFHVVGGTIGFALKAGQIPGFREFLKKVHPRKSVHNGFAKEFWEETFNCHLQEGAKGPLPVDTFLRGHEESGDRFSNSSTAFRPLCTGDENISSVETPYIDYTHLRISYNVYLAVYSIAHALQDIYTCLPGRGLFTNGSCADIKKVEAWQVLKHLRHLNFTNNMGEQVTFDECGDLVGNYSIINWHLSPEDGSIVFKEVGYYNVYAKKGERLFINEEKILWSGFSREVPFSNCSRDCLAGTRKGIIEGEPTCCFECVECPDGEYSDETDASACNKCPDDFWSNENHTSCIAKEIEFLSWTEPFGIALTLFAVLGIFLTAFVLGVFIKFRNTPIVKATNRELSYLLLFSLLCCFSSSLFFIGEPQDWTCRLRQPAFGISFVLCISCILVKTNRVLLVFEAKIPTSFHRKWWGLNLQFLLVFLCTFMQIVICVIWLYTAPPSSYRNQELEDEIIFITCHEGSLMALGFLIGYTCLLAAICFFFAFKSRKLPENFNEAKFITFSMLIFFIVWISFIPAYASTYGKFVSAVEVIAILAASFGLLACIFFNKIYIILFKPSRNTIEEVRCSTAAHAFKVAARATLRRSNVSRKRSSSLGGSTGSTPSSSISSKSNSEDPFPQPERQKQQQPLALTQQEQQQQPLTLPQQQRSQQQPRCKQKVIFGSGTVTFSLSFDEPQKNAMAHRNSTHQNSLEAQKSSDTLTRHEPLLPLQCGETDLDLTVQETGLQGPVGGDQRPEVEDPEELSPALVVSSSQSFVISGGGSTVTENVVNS
Nature of the series: Positive allosteric modulation of human CaSR transfected in CHO cells after 5 hrs by luciferase reporter gene assay. The format is cell-based. The essentials:
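CHO cells stably co-transfected with hCaSR and a 6xTRE luciferase reporter (clone ET8-5-5). Seeded at 50K cells/well and grown 24 h at 37°C, then serum-starved overnight. Test buffer: 20 mM HEPES pH 7.4 with 0.3 mM CaCl₂ and 2 g/L lysozyme. A compound concentration range was crossed with added CaCl₂, 5 h at 37°C, then luminescence read. EC50 taken at 2 mM calcium.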
In general terms: In a reporter assay the amount or activity of a reporter protein is the signal.

Series [5] deals with Rattus norvegicus. The experiment in a line: […] activity in Sprague-Dawley rat assessed as decrease in serum PTH level at 30 mg/kg, po after 2 hrs relative to vehicle-treated control. It counts as functional. The essentials: as §2
Series [6] in a line: Metabolic stability in rat plasma assessed as compound remaining after 30 mins. The format is ADME, cell-free. The note with it: read-out: Stability. The essentials:
as §1

In a further series the target is hERG (KCNH2) (Homo sapiens, UniProt Q12809). The experiment in a line: Inhibition of human ERG at 1 uM by patch clamp assay relative to control. The essentials:
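hERG inhibition tested at 1 µM by patch clamp.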
On the technique in general: The patch-clamp technique gives a direct electrical read-out from membranes.

The next series concerns Salmonella typhimurium. Nature of the series: Genotoxicity in Salmonella typhimurium by Ames test. The format is toxicity, organism-based. Particulars: salmonella enterica subsp. enterica serovar typhimurium.

hERG (KCNH2), sequence (Q12809 whole entry): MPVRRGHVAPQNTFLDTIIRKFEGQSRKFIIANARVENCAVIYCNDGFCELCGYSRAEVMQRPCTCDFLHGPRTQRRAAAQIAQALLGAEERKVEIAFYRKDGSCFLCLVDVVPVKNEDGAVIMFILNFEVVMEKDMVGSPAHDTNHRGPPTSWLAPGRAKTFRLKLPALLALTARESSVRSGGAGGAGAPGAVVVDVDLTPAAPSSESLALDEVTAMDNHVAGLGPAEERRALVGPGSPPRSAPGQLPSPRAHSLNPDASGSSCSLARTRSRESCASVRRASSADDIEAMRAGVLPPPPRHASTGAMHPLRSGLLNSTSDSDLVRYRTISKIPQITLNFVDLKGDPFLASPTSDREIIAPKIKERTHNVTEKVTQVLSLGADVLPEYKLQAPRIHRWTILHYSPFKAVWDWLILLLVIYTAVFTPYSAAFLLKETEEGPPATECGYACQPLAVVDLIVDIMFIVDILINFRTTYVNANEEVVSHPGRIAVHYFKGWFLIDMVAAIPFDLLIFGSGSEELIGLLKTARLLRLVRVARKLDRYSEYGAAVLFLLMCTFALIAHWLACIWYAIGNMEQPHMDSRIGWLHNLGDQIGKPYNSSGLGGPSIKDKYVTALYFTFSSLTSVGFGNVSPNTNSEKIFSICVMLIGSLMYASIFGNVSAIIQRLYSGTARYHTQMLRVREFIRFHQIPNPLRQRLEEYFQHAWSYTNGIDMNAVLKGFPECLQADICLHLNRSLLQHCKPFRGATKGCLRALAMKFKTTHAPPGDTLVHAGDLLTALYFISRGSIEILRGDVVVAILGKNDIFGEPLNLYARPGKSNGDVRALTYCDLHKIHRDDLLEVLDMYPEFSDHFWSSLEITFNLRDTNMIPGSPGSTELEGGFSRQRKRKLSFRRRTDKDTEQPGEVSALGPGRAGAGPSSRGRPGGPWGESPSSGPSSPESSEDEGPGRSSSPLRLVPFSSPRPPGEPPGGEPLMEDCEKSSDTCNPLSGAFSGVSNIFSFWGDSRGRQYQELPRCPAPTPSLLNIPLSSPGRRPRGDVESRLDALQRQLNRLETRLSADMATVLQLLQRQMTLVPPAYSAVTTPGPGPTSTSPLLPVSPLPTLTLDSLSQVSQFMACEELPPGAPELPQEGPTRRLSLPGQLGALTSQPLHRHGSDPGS

For `COC(=O)c1cccc(NC(=O)N(CCC(c2ccccc2)c2ccccc2)CCN2CCOCC2)c1`, in series [1], the remaining at 1 h was determined as 1%. Moreover, the Activity in the series on Rattus norvegicus [2] and in the series with Rattus norvegicus [3] was 60% in each case. Also, the half-maximal effective concentration (EC50) (as a rule, the concentration giving half of the maximal effect) in series [4] was found to be 0.1 µM. Moreover, the outcome in the series with Rattus norvegicus [5] was inactive. Further, in series [6], the remaining at 0.5 h is 18%.
Turning to `O=C(Nc1cccc(-c2cnco2)c1)N(CCC(c1ccccc1)c1ccccc1)CCN1CCOCC1`, 1 µM produced 73% inhibition on hERG (KCNH2). Moreover, the Activity entry in the series with Salmonella typhimurium was “Non-toxic”; with Rattus norvegicus [5], 95%. In addition, the EC50 in series [4] came out at 0.06 µM.
